Compound activity (PubChem BioAssay)
The list is not random: actives were taken first. Their share in the collection is about 3.6%.
ZTA DNA inh: counter-screen for EBNA-1 inhibitors: inhibitors of Epstein-Barr virus ZTA | 320,000 tested, 0.15% active | inhibition, % at 11 µM | P03206 | ZTA-DNA binding, fluorescence polarization; in the data active means inhibition above about 33%
Target sequence (P03206 whole entry, looked up): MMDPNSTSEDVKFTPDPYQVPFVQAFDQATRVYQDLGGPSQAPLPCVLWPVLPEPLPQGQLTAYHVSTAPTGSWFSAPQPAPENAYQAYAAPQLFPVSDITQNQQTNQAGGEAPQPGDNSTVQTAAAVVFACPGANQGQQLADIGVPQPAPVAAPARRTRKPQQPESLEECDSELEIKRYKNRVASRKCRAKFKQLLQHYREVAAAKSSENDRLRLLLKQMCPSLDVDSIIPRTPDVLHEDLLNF
NS3 helicase inh: inhibitors of Hepatitis C virus NS3 helicase. NS3 helicase DNA unwinding, Cy5 molecular beacon fluorescence. inhibition, % at 10.9 µM. 290,000 tested, 0.56% active. AID 1800;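 active means inhibition above the mean of all tested compounds plus 3 SD, set per campaign, cut at about 35% in these data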;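 further: 0% = DMSO wells and 100% = thioflavine S control wells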
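assay system = NS3 helicase fragment of HCV | buffer or medium = MOPS pH 6.5, MgCl2, DTT, Tween20, BSA | timing = 60 min unwinding reaction at 25 °C after ATP addition | signal = Cy5 beacon fluorescence read at start and 1 h | read-out basis = % inhibition of unwinding | control set = low DMSO, high thioflavine S at 110 µM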
NR3A LBD binder: NR3A (human) ligand-binding domain modulation; NR3A LBD differential scanning fluorimetry, Tm shift; 0% = protein alone, 100% = glycine-bound protein; Tm shift relative to glycine control, % at 25 µM; 340,000 tested, 2.5% active;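 active means melting temperature shift of at least 10% of the positive control shift, at one fixed dose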
EBNA-1 inhibitor: blocks EBNA-1 binding to DNA; EBNA-1 DNA binding, fluorescence polarization; inhibition, % at 14.8 µM; 300,000 tested, 0.34% active; in the data active means inhibition above about 28%
DNA FID counter-1: fluorescent intercalator displacement, NS3 helicase counter-screen | DNA fluorescent intercalator displacement, fluorescence | inhibition, % at 7.9 µM | 290,000 tested, 0.17% active;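 further: 0% = vehicle and 100% = reference compound; higher means more ethidium bromide displaced from hairpin DNA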
FGF22 binding: FGF22 (human) thermal shift binding; 340,000 tested, 1.5% active; Q9HCT0; recombinant FGF22 thermal shift, SYPRO orange fluorescence; percent of sucrose octasulfate shift, DMSO zero; AID 651658; activity (Tm shift, normalised), % at 9.99 µM;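 active means mean Tm shift, scaled 0 neutral to 100 positive control, at about 1.3% or above, every replicate too, limit read from the data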
Target sequence (Q9HCT0 whole entry, looked up): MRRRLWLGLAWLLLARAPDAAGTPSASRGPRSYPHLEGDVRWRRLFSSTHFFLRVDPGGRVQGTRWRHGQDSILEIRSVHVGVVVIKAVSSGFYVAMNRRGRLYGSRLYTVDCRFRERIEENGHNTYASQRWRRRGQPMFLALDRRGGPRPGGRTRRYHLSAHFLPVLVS
NS3 helicase cf: HCV NS3 helicase inhibition, confirmation assay; shares compounds with NS3 helicase inh; NS3 helicase DNA unwinding, Cy5 molecular beacon fluorescence; inhibition, % at 10.9 µM; 1,600 tested, 31% active; AID 1943;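 active means inhibition above the mean of all tested compounds plus 3 SD, cutoff set per campaign, cut at about 36% in these data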
DNA FID counter-2: counter-screen for HCV NS3 helicase inhibitors: DNA intercalator displacement | shares compounds with NS3 helicase inh | DNA fluorescent intercalator displacement, fluorescence | inhibition, % at 7.9 µM | 1,600 tested, 4% active;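 further: 0% = vehicle and 100% = reference compound; higher means more displacement of ethidium bromide from the DNA hairpin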
Starred values were filed as active, the others as inactive; x = no result shown; + = active, no number. Unless noted, no stated cut-off is given here; in the data, active means inhibition above about 37%; inactive means the rest.

SMILES	ZTA DNA inh	NS3 helicase inh	NR3A LBD binder	EBNA-1 inhibitor	DNA FID counter-1	FGF22 binding	NS3 helicase cf	DNA FID counter-2
COc1ccccc1NC(=O)c1ccc(S(=O)(=O)N(C)C)cc1	0	-6	-1	0	0	0	x	x
C/C(=N\NC(=O)CC1(C)OCCO1)c1cccs1	-6	46*	-1	2	-4	x	-8	-1
Cc1cccc(OCC(=O)Nc2cc(NC(=O)COc3cccc(C)c3)cc(C(=O)O)c2)c1	0	41*	-1	3	-21	0	63*	-23
COC(=O)C[C@@H]1C[C@@H]2c3cc(NS(=O)(=O)c4ccccc4)ccc3O[C@@H]2[C@H](CO)O1	x	x	x	x	x	0	x	x
CN(C)C(=O)C[C@H]1CC[C@H]2[C@@H](COc3ccc(NS(=O)(=O)c4cccc(F)c4)cc3C(=O)N2C)O1	x	x	x	x	x	0	x	x
CCCC(NC(=O)COc1cc2c(c3oc(=O)c(C)c(C)c13)CCC(C)(C)O2)C(=O)O (configuration not stated)	-3	55*	0	-11	-15	0	0	-2
COc1ccc(C2C(C(=O)Nc3ccccc3)=C(C)N=C3SCC(=O)N32)cc1 (configuration not stated)	-5	10	1	0	-6	x	x	x
COCC(=O)N(C)C[C@H]1Oc2cc(C3=CCCC3)ccc2S(=O)(=O)N([C@H](C)CO)C[C@@H]1C	x	x	x	x	x	0	x	x
O=C(NCC1CCCO1)c1cc(S(=O)(=O)N2CCCC2)c(Cl)cc1Cl (configuration not stated)	-4	83*	-2	1	-13	0	-15	-6
O=C(Nc1nnc(-c2ccc3c(c2)CCCC3)o1)c1ccc(Cl)cc1Cl	6	72*	-1	4	-16	0	72*	-25
O=C(Cc1ccncc1)NCC[C@@H]1CC[C@@H](NC(=O)C2CCC2)[C@H](CO)O1	x	x	x	x	x	0	x	x
COc1ccc2c3c([nH]c2c1)[C@H](CO)N(C(=O)c1cnccn1)CC31CCN(S(C)(=O)=O)CC1	x	x	x	x	x	0	x	x
O=C(Cn1c(=O)n(Cc2ccco2)c(=O)c2c3c(sc21)CCCC3)Nc1ccccc1	5	47*	0	-10	-28	x	5	7
CN1c2ccc(Br)cc2[C@H]2[C@H](CCN2C(=O)Nc2cc(F)ccc2F)[C@H]1CO	x	x	x	x	x	-1	x	x
COc1ccc(S(=O)(=O)Nc2ccc3c(c2)C(=O)N([C@H](C)CO)C[C@H](C)[C@H](CN(C)CC2CC2)OCCCC[C@@H](C)O3)cc1	x	x	x	x	x	0	x	x
CCCCn1c(/C=C/c2ccco2)nc2ccccc21	-34	44*	-3	-7	-24	0	-14	-9
O=C(Nc1ccccc1)N1CCCCN2[C@H](CO)[C@H](c3ccc(C#Cc4ccccn4)cc3)[C@H]2C1	x	x	x	x	x	-1	x	x
O=C(O)CSc1cc(NS(=O)(=O)c2ccc(Cl)cc2)c2ccccc2c1O	11	43*	-17	3	-4	0	50*	45*
Cc1ccc(S(=O)(=O)Nc2ccc3c(c2)C(=O)N([C@H](C)CO)C[C@H](C)[C@@H](CN(C)C(=O)Nc2c(C)noc2C)O3)cc1	x	x	x	x	x	0	x	x
O=c1[nH]c(/C=C/c2ccc([N+](=O)[O-])cc2)c([N+](=O)[O-])c(=O)[nH]1	x	60*	-3	x	-2	0	-15	8
FC(F)(F)c1cccc(-c2nc(-c3ccncc3)no2)c1	x	-5	-2	x	-17	0	x	x
COc1cccc(/C=C/c2ccc3cccc(O)c3n2)c1	14	-5	8	17	-11	0	x	x
O=C(CC1CC1)N1[C@H](CO)[C@@H](c2ccccc2)C12CN(Cc1cccnc1)C2	x	x	x	x	x	0	x	x
Cc1c(C(=O)O)cccc1-c1ccc(/C=C2\SC(=O)NC2=O)o1	4	45*	2	-9	-6	0	-20	5
O=C(O)CCn1cc(C(=O)O)c(-c2ccccc2)n1	-4	45*	2	5	2	0	-12	2
SMILES	ZTA DNA inh	NS3 helicase inh	NR3A LBD binder	EBNA-1 inhibitor	DNA FID counter-1	FGF22 binding	NS3 helicase cf	DNA FID counter-2
CNCC(=O)Nc1c(C)n[nH]c1C	-4	40*	14*	6	-4	0	4	15
Cn1cccc1CC(=O)NNC(=S)NC(=O)c1ccc(F)cc1	-1	45*	0	1	-12	0	-10	-3
CCCC(=O)Nc1ccc2c(c1)C(=O)N(C)[C@@H]1CC[C@H](CC(=O)NCc3ccccc3Cl)O[C@H]1CO2	x	x	x	x	x	0	x	x
C#CCOc1ccc(/C=C2/C(=O)N(c3cccc(C(=O)O)c3)N=C2C)cc1OC	0	40*	4	-1	-20	x	8	12
O=C(Nc1cccnc1)c1ccc(N2CCOCC2)c([N+](=O)[O-])c1	x	7	1	x	0	0	x	x
CC(=O)/C(N=Nc1cccc(C(F)(F)F)c1)=C(\C)O	-8	-4	-3	-17	-1	42	x	x
CN(Cc1cn(C)nc1-c1ccc(Oc2ccccc2)cc1)Cc1cnc2ccccn12	-14	-30	-5	-9	3	0	x	x
CCOC(=O)C(=CNc1ccc(-c2ccco2)c(Cl)c1)C(=O)OCC	5	42*	4	4	-25	0	14	-27
Cc1ccc(-c2nn(Cc3ccccc3)cc2/C=C/C(=O)O)cc1	-7	44*	-1	-12	-43	x	10	-9
CC(=O)Nc1ccc2oc(-c3ccccc3)nc2c1	-6	-5	-2	3	-1	0	x	x
COc1ccc(CCNC(=S)N2CCN(S(=O)(=O)c3cccc(F)c3)CC2)cc1	-9	x	1	6	x	x	x	x
Cc1scc(C(=O)N/N=C/c2ccc([N+](=O)[O-])o2)c1C	-4	43*	x	8	-26	0	-12	9
COc1cc(Br)c(-c2sc(Nc3ccccc3)n[n+]2-c2ccc(F)cc2)cc1OC	5	45*	-4	-4	-17	0	13	-5
CC(=O)Nc1ccc(NC(=O)CC2Nc3cccc4cccc(c34)NC2=O)cc1 (configuration not stated)	5	46*	-11	7	-20	x	-1	2
COc1ccc2c(c1OC)C(=O)OC2Nc1ccccn1 (configuration not stated)	-10	5	0	-13	3	x	x	x
Oc1c(Br)cc(Br)c(/C=N/n2c(-c3ccccc3)n[nH]c2=S)c1Br	17	39*	0	7	-12	0	69*	13
